Assays:
[1] = biological target: T1, NAD-dependent protein deacylase sirtuin-5, mitochondrial (Homo sapiens, UniProt Q9NXA8); test: Binding affinity to N-terminal his-tagged human SIRT5 (34 to 302 residues) expressed in Escherichia coli assessed as dissociation constant using CPS1-succK537 peptide as substrate
Procedure, shortened: (§1)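 MST binding: Sirt5 labelled 2 h at room temperature in the dark with twofold molar excess FITC in PBS pH 7.4, free dye removed; 10 nM labelled protein incubated with ligand plus saturating 0.5 mM peptide or 5 mM NAD+ in PBS, 10% DMSO, 30 min on ice; read at 25 °C.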

[2] = biological target: T1, NAD-dependent protein deacylase sirtuin-5, mitochondrial; test: Binding affinity to N-terminal his-tagged human SIRT5 (34 to 302 residues) expressed in Escherichia coli assessed as dissociation constant using NAD+ as substrate; procedure, shortened: as §1

T1 sequence (Q9NXA8 whole entry, the tested form may be a part): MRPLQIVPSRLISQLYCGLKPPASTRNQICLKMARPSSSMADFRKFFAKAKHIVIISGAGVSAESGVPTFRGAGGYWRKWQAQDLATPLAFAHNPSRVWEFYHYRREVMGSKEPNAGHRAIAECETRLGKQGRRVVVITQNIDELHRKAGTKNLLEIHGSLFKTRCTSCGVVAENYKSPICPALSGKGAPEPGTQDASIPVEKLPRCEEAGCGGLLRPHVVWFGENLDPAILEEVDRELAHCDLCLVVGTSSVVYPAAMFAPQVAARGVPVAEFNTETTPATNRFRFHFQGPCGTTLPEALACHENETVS

CCOC(=O)C1=CN(C(=O)c2ccccc2)C=C(C(=O)OCC)C1c1ccsc1
Kd [1]: 24 µM | Kd [2]: 28 µM

Source: ChEMBL document CHEMBL5108071, “Potent and Specific Activators for Mitochondrial Sirtuins Sirt3 and Sirt5” (J Med Chem, 2022)
